Experimental data published in publication PMC6172068 (Cancer Science, 2018).

Experiment: Safety and tolerability
Format: in vivo, Japanese patients
Details: for Stomatitis / Subdural hematoma / Syncope / Thrombocytopenia / Tumor-associated fever / Vomiting / Anemia / Bone pain / Constipation / Corneal erosion / Cough / Diarrhea / Disseminated intravascular coagulation / Dysesthesia / Dysgeusia / ECG prolonged QT interval / Elevated ALT / Elevated AST / Elevated blood creatine phosphokinase / Elevated blood lactate dehydrogenase / Elevated liver enzymes (ALT, AST, and alkaline phosphatase) / Epistaxis / Febrile neutropenia / Headache / Hematoma / Hypertension / Hypokalemia / Hypotension / Hypoxia / Increased amylase / Insomnia / Lung infection / Nausea / Pleural effusion / Pneumonia / Pyrexia / Rash / Renal impairment / Sepsis / Somnolence: N = 24
Outline: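 In this open-label study, once-daily oral dosing escalated 20–300 mg/d by Bayesian continual reassessment. DLTs were judged from Cycles 0 and 1, and MTD/RD came from the posterior mean DLT rate plus investigator assessment. Treatment-emergent AEs were graded by NCI-CTCAE v4.0 for seriousness, duration and relatedness. The safety analysis set comprised all patients given ≥1 dose.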

CCc1nc(C(N)=O)c(Nc2ccc(N3CCC(N4CCN(C)CC4)CC3)c(OC)c2)nc1NC1CCOCC1 [gilteritinib]
Stomatitis (Grade 1-2): 5 (20.8%) n (%) | Subdural hematoma (Grade 1-2): 1 (4.2%) n (%) | Syncope (Grade 1-2): 0 n (%) | Thrombocytopenia (Grade 1-2): 0 n (%) | Tumor-associated fever (Grade 1-2): 2 (8.3%) n (%) | Vomiting (Grade 1-2): 2 (8.3%) n (%) | Anemia (Grade 3): 2 (8.3%) n (%) | Bone pain (Grade 3): 1 (4.2%) n (%) | Constipation (Grade 3): 0 n (%) | Corneal erosion (Grade 3): 0 n (%) | Cough (Grade 3): 0 n (%) | Diarrhea (Grade 3): 1 (4.2%) n (%) | Disseminated intravascular coagulation (Grade 3): 3 (12.5%) n (%) | Dysesthesia (Grade 3): 0 n (%) | Dysgeusia (Grade 3): 0 n (%) | ECG prolonged QT interval (Grade 3): 1 (4.2%) n (%) | Elevated ALT (Grade 3): 0 n (%) | Elevated AST (Grade 3): 0 n (%) | Elevated blood creatine phosphokinase (Grade 3): 2 (8.3%) n (%) | Elevated blood lactate dehydrogenase (Grade 3): 1 (4.2%) n (%) | Elevated liver enzymes (ALT, AST, and alkaline phosphatase) (Grade 3): 0 n (%) | Epistaxis (Grade 3): 0 n (%) | Febrile neutropenia (Grade 3): 3 (12.5%) n (%) | Headache (Grade 3): 0 n (%) | Hematoma (Grade 3): 0 n (%) | Hypertension (Grade 3): 0 n (%) | Hypokalemia (Grade 3): 1 (4.2%) n (%) | Hypotension (Grade 3): 0 n (%) | Hypoxia (Grade 3): 0 n (%) | Increased amylase (Grade 3): 1 (4.2%) n (%) | Insomnia (Grade 3): 0 n (%) | Lung infection (Grade 3): 1 (4.2%) n (%) | Nausea (Grade 3): 0 n (%) | Pleural effusion (Grade 3): 0 n (%) | Pneumonia (Grade 3): 3 (12.5%) n (%) | Pyrexia (Grade 3): 0 n (%) | Rash (Grade 3): 0 n (%) | Renal impairment (Grade 3): 0 n (%) | Sepsis (Grade 3): 1 (4.2%) n (%) | Somnolence (Grade 3): 0 n (%) | Stomatitis (Grade 3): 0 n (%) | Subdural hematoma (Grade 3): 0 n (%) | Syncope (Grade 3): 2 (8.3%) n (%) | Thrombocytopenia (Grade 3): 2 (8.3%) n (%) | Tumor-associated fever (Grade 3): 0 n (%) | Vomiting (Grade 3): 0 n (%) | Anemia (Grade 4): 0 n (%) | Bone pain (Grade 4): 0 n (%) | Constipation (Grade 4): 0 n (%) | Corneal erosion (Grade 4): 0 n (%) | Cough (Grade 4): 0 n (%) | Diarrhea (Grade 4): 0 n (%) | Disseminated intravascular coagulation (Grade 4): 0 n (%) | Dysesthesia (Grade 4): 0 n (%) | Dysgeusia (Grade 4): 0 n (%) | ECG prolonged QT interval (Grade 4): 0 n (%) | Elevated ALT (Grade 4): 0 n (%) | Elevated AST (Grade 4): 0 n (%) | Elevated blood creatine phosphokinase (Grade 4): 1 (4.2%) n (%) | Elevated blood lactate dehydrogenase (Grade 4): 0 n (%) | Elevated liver enzymes (ALT, AST, and alkaline phosphatase) (Grade 4): 0 n (%) | Epistaxis (Grade 4): 0 n (%) | Febrile neutropenia (Grade 4): 0 n (%) | Headache (Grade 4): 0 n (%) | Hematoma (Grade 4): 0 n (%) | Hypertension (Grade 4): 0 n (%) | Hypokalemia (Grade 4): 0 n (%) | Hypotension (Grade 4): 0 n (%) | Hypoxia (Grade 4): 0 n (%) | Increased amylase (Grade 4): 0 n (%) | Insomnia (Grade 4): 0 n (%) | Lung infection (Grade 4): 0 n (%) | Nausea (Grade 4): 0 n (%) | Pleural effusion (Grade 4): 0 n (%) | Pneumonia (Grade 4): 0 n (%) | Pyrexia (Grade 4): 0 n (%) | Rash (Grade 4): 0 n (%) | Renal impairment (Grade 4): 0 n (%) | Sepsis (Grade 4): 0 n (%) | Somnolence (Grade 4): 0 n (%) | Stomatitis (Grade 4): 0 n (%) | Subdural hematoma (Grade 4): 0 n (%) | Syncope (Grade 4): 0 n (%) | Thrombocytopenia (Grade 4): 2 (8.3%) n (%) | Tumor-associated fever (Grade 4): 0 n (%) | Vomiting (Grade 4): 0 n (%) | Anemia (Grade 5): 0 n (%) | Bone pain (Grade 5): 0 n (%) | Constipation (Grade 5): 0 n (%) | Corneal erosion (Grade 5): 0 n (%) | Cough (Grade 5): 0 n (%) | Diarrhea (Grade 5): 0 n (%) | Disseminated intravascular coagulation (Grade 5): 0 n (%) | Dysesthesia (Grade 5): 0 n (%) | Dysgeusia (Grade 5): 0 n (%) | ECG prolonged QT interval (Grade 5): 0 n (%) | Elevated ALT (Grade 5): 0 n (%) | Elevated AST (Grade 5): 0 n (%) | Elevated blood creatine phosphokinase (Grade 5): 0 n (%) | Elevated blood lactate dehydrogenase (Grade 5): 0 n (%) | Elevated liver enzymes (ALT, AST, and alkaline phosphatase) (Grade 5): 0 n (%) | Epistaxis (Grade 5): 0 n (%) | Febrile neutropenia (Grade 5): 0 n (%) | Headache (Grade 5): 0 n (%) | Hematoma (Grade 5): 0 n (%) | Hypertension (Grade 5): 0 n (%) | Hypokalemia (Grade 5): 0 n (%) | Hypotension (Grade 5): 0 n (%) | Hypoxia (Grade 5): 0 n (%) | Increased amylase (Grade 5): 0 n (%) | Insomnia (Grade 5): 0 n (%) | Lung infection (Grade 5): 0 n (%) | Nausea (Grade 5): 0 n (%) | Pleural effusion (Grade 5): 0 n (%) | Pneumonia (Grade 5): 0 n (%) | Pyrexia (Grade 5): 0 n (%) | Rash (Grade 5): 0 n (%) | Renal impairment (Grade 5): 0 n (%) | Sepsis (Grade 5): 0 n (%) | Somnolence (Grade 5): 0 n (%) | Stomatitis (Grade 5): 0 n (%) | Subdural hematoma (Grade 5): 1 (4.2%) n (%) | Syncope (Grade 5): 0 n (%) | Thrombocytopenia (Grade 5): 0 n (%) | Tumor-associated fever (Grade 5): 0 n (%) | Vomiting (Grade 5): 0 n (%) | patients who experienced at least 1 AE (SAF, all doses): 24 patients | patients with AEs resulting in permanent discontinuation of gilteritinib (all doses, 6 of 24 patients): 25% | patients with serious AEs (all doses, 7 of 24 patients): 29.2% | patients with drug-related grade ≥3 AEs (all doses, 9 patients): 37.5% | Drug-related AE: pyrexia (all doses, n = 3/24): 12.5% | grade ≥3 AE: disseminated intravascular coagulation (all doses, n = 3/24): 12.5% | grade ≥3 AE: elevated blood creatine phosphokinase (all doses, n = 3/24): 12.5% | grade ≥3 AE: febrile neutropenia (all doses, n = 3/24): 12.5% | grade ≥3 AE: pneumonia (all doses, n = 3/24): 12.5% | Drug-related AE: diarrhea (all doses, n = 4/24): 16.7% | Drug-related AE: hypertension (all doses, n = 4/24): 16.7% | Drug-related AE: stomatitis (all doses, n = 4/24): 16.7% | Drug-related AE: thrombocytopenia (all doses, n = 4/24): 16.7% | grade ≥3 AE: thrombocytopenia (all doses, n = 4/24): 16.7% | Drug-related AE: renal impairment (all doses, n = 5/24): 20.8% | Drug-related AE: elevated blood lactate dehydrogenase (all doses, n = 6/24): 25% | Drug-related AE: elevated blood creatine phosphokinase (all doses, n = 7/24): 29.2% | Drug-related AE: elevated liver enzyme levels (all doses, n = 8/24): 33.3% | patients with grade ≥3 AEs (all doses, n = 16/24): 66.7% | patients with at least 1 treatment-related AE (all doses, n = 22/24): 91.7% | AE: febrile neutropenia (any grade, all doses, n = 5/24): 20.8% | AE: hypertension (any grade, all doses, n = 5/24): 20.8% | AE: renal impairment (any grade, all doses, n = 5/24): 20.8% | AE: stomatitis (any grade, all doses, n = 5/24): 20.8% | AE: diarrhea (any grade, all doses, n = 7/24): 29.2% | AE: pyrexia (any grade, all doses, n = 7/24): 29.2% | AE: elevated blood lactate dehydrogenase (any grade, all doses, n = 8/24): 33.3% | AE: elevated blood creatine phosphokinase (any grade, all doses, n = 9/24): 37.5% | AE: elevated liver enzymes (ALT, AST, alkaline phosphatase) (any grade, all doses, n = 9/24): 37.5% | drug-related AE leading to treatment discontinuation: pneumonia (n = 2/24): 8.3% | drug-related grade ≥3 AE: pneumonia (n = 2, 40 and 300 mg/d): 8.3% | drug-related grade ≥3 AE: anemia (n = 2, 200 and 300 mg/d): 8.3% | drug-related grade ≥3 AE: febrile neutropenia (n = 2, 200 and 300 mg/d): 8.3% | drug-related grade ≥3 AE: increased blood creatine phosphokinase (n = 3, 200 and 300 mg/d): 12.5% | drug-related grade ≥3 AE: thrombocytopenia (n = 4, 200 and 300 mg/d): 16.7% | patients who experienced DLTs during Cycle 0 and Cycle 1 (of the 24 patients in the SAF): 3 patients | maximum tolerated dose (MTD) (once-daily oral, Bayesian CRM and investigator opinion): 200 mg/day | recommended dose (RD) (once-daily oral, for subsequent studies): 120 mg/day
